From ChEMBL document CHEMBL3244426, “Synthesis and biological activities of ftorafur metabolites. 3'- and 4'-hydroxyftorafur” (1979)
≈ marks a conversion by molar mass, not a printed value.

How the values were obtained:
Format in all cases: functional
HeLa [1] = assay: Inhibition of cell cycle traverse in human HeLa cells assessed as mitotic index at 100 ug/ml after 16 hrs; design: scale not given: the % may be the effect or the level left
How it was run: (§1)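 HeLa cells were plated at 3.5 × 10^5 per 35-mm dish in Eagle's MEM with 10% fetal calf serum and antibiotics the day before. They were then exposed to drug in the same medium with 0.05 µg/mL colcemid for 16 h. Cells were trypsinized, cytocentrifuged onto slides and fixed in 3:1 MeOH–AcOH. The read-out was the mitotic index, mitotic cells as a percentage of cells counted.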

L1210 [2] = assay: In-vivo antitumor activity against mouse L1210 cells at 100 mg/kg relative to control
HeLa [3] = assay: Inhibition of cell cycle traverse in human HeLa cells assessed as mitotic index at 200 ug/ml after 16 hrs; design: scale not given: the % may be the effect or the level left; how it was run: as §1
L1210 [4] = assay: In-vivo antitumor activity against mouse L1210 cells at 80 mg/kg relative to control
L1210 [5] = assay: In-vivo antitumor activity against mouse L1210 cells at 60 mg/kg relative to control
HeLa [6] = assay: Growth inhibition of human HeLa cells; conditions: read-out: ID50
L1210 [7] = assay: In-vivo antitumor activity against mouse L1210 cells at 20 mg/kg relative to control
HeLa [8] = assay: Inhibition of cell cycle traverse in human HeLa cells assessed as mitotic index at 12.5 ug/ml after 16 hrs; design: scale not given: the % may be the effect or the level left
How it was run: (§2)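 HeLa cells (3.5 × 10^5) plated the day before in Eagle's MEM with 10% fetal calf serum and antibiotics. Drug added in the same medium with colcemid 0.05 µg/mL, incubated about 16 h. Cells trypsinized, cytocentrifuged onto slides, fixed in 3:1 MeOH-AcOH. Mitotic and interphase cells counted; mitotic index = % of total. Lower index means greater inhibition of cell cycle traverse.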

HeLa [9] = assay: Inhibition of cell cycle traverse in human HeLa cells assessed as mitotic index at 50 ug/ml after 16 hrs; design: scale not given: the % may be the effect or the level left; how it was run: as §2
HeLa [10] = assay: Inhibition of cell cycle traverse in human HeLa cells assessed as mitotic index at 25 ug/ml after 16 hrs; design: scale not given: the % may be the effect or the level left; how it was run: as §2

Structure (SMILES): O=c1[nH]c(=O)n([C@H]2C[C@@H](O)CO2)cc1F (relative stereo)
- Activity (HeLa [1]): 63.3%
- T/C (L1210 [2]): 114%
- Activity (HeLa [3]): 44%
- T/C (L1210 [4]): 91%
- T/C (L1210 [5]): 106%

Structure (SMILES): O=c1[nH]c(=O)n(C2CCCO2)cc1F (racemic) [TEGAFUR]
- Activity (HeLa [1]): 60.3%
- ED50 (HeLa [6]): 200 µg/mL (≈ 999 µM)
- Activity (HeLa [3]): 36%
- T/C (L1210 [4]): 102%

Structure (SMILES): O=c1[nH]c(=O)n([C@@H]2OCC[C@H]2O)cc1F (relative stereo)
- Activity (HeLa [1]): 64%
- T/C (L1210 [2]): 96%
- Activity (HeLa [3]): 34.7%
- T/C (L1210 [4]): 98%
- T/C (L1210 [5]): 108%

Structure (SMILES): O=c1[nH]cc(F)c(=O)[nH]1 [FLUOROURACIL]
- T/C (L1210 [7]): 153%
- Activity (HeLa [8]): 45.7%
- Activity (HeLa [9]): 31.7%
- Activity (HeLa [10]): 35.8%
